Kir21 block = blocks the mouse Kir2.1 inward-rectifier potassium channel. P35561. HEK293-Kir2.1, FluxOR thallium flux fluorescence; stronger effect = lower value. B-score at 10 µM. hit rate 0.85% among 310,000. AID 1672;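 active = fluorescence ratio B-score at or below minus 3 SD of library scores, with starting-brightness B-score within 2 SD, cut at about -4.2 in these data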;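 note: channel flux triggered by added potassium and thallium sulfate stimulus; B-score of peak minus minimum fluorescence over baseline after thallium stimulus; more negative B-score means stronger Kir2.1 block with less thallium influx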
TRPC6 act = activators of mouse TRPC6 channel | Q61143 | HEK293-TRPC6 membrane potential dye fluorescence; stronger effect = higher value | B-score at 10 µM | hit rate 0.13% among 310,000 | AID 2550;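 active = B-score of the integrated fluorescence ratio above library mean plus 3 SD, and starting fluorescence ratio within library mean plus 5 SD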;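 note: higher score means more depolarization so channel activation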
TRPC4 potent = allosteric potentiators of mouse TRPC4 channel; AID 2227; hit rate 0.42% among 310,000; Q9QUQ5; HEK293 TRPC4beta/mu-opioid, DAMGO EC20, Fluo-4 Ca2+ flux; stronger effect = higher value; B-score at 10 µM;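 active = B-score of calcium response area above 5 SD of library B-scores, with initial fluorescence ratio within 5 SD of library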;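 note: B-score of integrated fluorescence ratio over time as area under calcium response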
Target sequence (Q9QUQ5 whole entry, looked up): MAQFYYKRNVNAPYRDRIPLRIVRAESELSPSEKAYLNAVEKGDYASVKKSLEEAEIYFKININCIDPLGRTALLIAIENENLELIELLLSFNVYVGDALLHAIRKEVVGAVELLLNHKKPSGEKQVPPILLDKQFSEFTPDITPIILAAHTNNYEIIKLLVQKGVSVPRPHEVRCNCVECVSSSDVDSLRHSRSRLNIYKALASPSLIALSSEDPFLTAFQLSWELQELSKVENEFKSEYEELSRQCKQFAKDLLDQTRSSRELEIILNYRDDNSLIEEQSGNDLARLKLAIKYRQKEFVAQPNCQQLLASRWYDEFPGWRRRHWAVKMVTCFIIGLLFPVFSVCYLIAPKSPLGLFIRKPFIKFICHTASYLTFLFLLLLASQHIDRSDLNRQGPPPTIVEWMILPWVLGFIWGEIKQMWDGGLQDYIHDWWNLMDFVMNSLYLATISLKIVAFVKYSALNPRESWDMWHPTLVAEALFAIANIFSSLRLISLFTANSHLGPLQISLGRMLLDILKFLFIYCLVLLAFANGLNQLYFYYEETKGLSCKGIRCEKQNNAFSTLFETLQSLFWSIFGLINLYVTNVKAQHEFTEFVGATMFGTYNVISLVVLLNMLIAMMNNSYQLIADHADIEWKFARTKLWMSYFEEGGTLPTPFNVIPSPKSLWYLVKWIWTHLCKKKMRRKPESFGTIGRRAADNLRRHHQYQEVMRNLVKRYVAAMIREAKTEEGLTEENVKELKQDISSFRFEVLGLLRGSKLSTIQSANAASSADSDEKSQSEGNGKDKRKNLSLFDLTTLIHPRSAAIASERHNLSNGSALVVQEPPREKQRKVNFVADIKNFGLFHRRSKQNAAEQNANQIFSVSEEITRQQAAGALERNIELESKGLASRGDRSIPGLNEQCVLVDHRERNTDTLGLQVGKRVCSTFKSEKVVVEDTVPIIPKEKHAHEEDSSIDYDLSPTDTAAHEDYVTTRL
TRPC4 inh = blocks the mouse TRPC4 cation channel; Q9QUQ5; HEK293 TRPC4beta/mu-opioid, DAMGO-evoked Fluo4 calcium flux; stronger effect = lower value; B-score at 10 µM; hit rate 0.39% among 300,000; AID 2247;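 active = B-score over 3 SD under the library average, no early fluorescence shift, positive overall ratio signal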
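Assay system – HEK293 line stably carrying TRPC4beta and mu-opioid receptor · Doses – single dose · Detection – Fluo4 calcium-dye fluorescence, kinetic read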
TRPC4 agonist = TRPC4 (mouse) channel activation. hit rate 0.49% among 310,000. B-score at 10 µM. Q9QUQ5. AID 2237. HEK293 TRPC4beta/mu-opioid, Fluo4 calcium fluorescence; stronger effect = higher value;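 active = B-score above 5 SD of library B-scores, and initial fluorescence ratio not above library mean plus 5 SD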;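 note: positive B-score marks a calcium rise read as TRPC4 activation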
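Material: HEK293 stable line with TRPC4beta plus mu-opioid receptor; technique: Fluo4 calcium-sensitive dye fluorescence, kinetic, 1 Hz baseline; timing: Fluo4 dye loading 45 min at room temperature, 110 s recording; controls: assay buffer as low control, maximal DAMGO as high control; read-out: integrated baseline-normalised fluorescence ratio, converted to per-well B score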
TRPC6 inh = inhibitors of mouse TRPC6 channel. Q61143. HEK293-TRPC6, membrane potential dye, ACh-evoked depolarization; stronger effect = lower value. B-score at 10 µM. hit rate 1.1% among 310,000;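 active = B-score under library mean minus 3 SD, initial fluorescence not abnormally high, positive integrated signal ratio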;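 note: B-score derived from integrated fluorescence ratio over the kinetic read; more negative B-score means stronger inhibition of depolarization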
TRPC4 sel inh 2 = mouse TRPC4 off-target activity of TRPC6 inhibitors, second screen; shares compounds with TRPC6 inh; HEK293 TRPC4/MOR, membrane potential dye fluorescence; channel activated by saturating DAMGO dose; inhibition, % at 10 µM; hit rate 42% among 920;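 active = compounds whose fluorescence signal differed from control wells by over 3 SD, either direction, in both duplicate plates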
TRPC4 spec = selectivity of TRPC6 inhibitors: effect on mouse TRPC4; shares compounds with TRPC6 inh; activity change, negative = inhibition, % at 10 µM; hit rate 61% among 920; HEK293 TRPC4/mu-opioid, membrane potential fluorescence;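 active = rise or fall in signal beyond 3 SD of buffer-only wells in both replicate plates, either sign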;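 note: integrated kinetic ratio of fluorescence range over baseline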
HEK293 MPD ctr 2-1 = second check of TRPC6 inhibitor effects in parental HEK293 cells; signal change vs control, % at 10 µM; hit rate 31% among 920; parental HEK293 membrane potential dye fluorescence; maximal acetylcholine challenge after compound addition; shares compounds with TRPC6 inh;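 active = membrane potential signal moving either way by over 3 SD of the maximum-effect control, in both duplicate plates, meaning non-specific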
HEK293 MPD ctr-1 = parental HEK293 nonspecific activity of TRPC6 inhibitors; shares compounds with TRPC6 inh; parental HEK293 membrane potential dye fluorescence; membrane potential signal change, % at 10 µM; hit rate 60% among 920; AID 2780;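 active = membrane potential signal shifting up or down by more than 3 SD of buffer-only wells, on both duplicate plates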
HEK293 MPD ctr-2 = parental HEK293 nonspecific activity of TRPC6 modulators. shares compounds with TRPC6 inh. membrane potential dye fluorescence. membrane potential signal change, % at 10 µM. hit rate 51% among 2,400. AID 488924;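 active = membrane potential signal moves up or down beyond 5 SD from buffer-only wells, on both duplicate plates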
HEK293 MPD ctr 2-2 = second check of TRPC6 modulator effects in parental HEK293 cells; shares compounds with TRPC6 inh; membrane potential dye fluorescence; after compound, maximal acetylcholine stimulation; inhibition, % at 10 µM; hit rate 14% among 2,400;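 active = membrane potential signal drops by more than 5 SD from the mean control signal, in both duplicate plates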;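 note: plate controls were acetylcholine ECmax control wells for no effect and buffer only wells for full effect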
TRPC4/MOR mod = tests whether TRPC6 modulators also affect mouse TRPC4; AID 488927; hit rate 69% among 2,400; percent change from control (negative = decrease, positive = increase), % at 10 µM; HEK293 TRPC4/mu-opioid, membrane potential fluorescence; shares compounds with TRPC6 inh;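 active = membrane potential signal moved up or down beyond 5 SD of buffer control wells, in both duplicate plates, actives on both sides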;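 note: plate controls were assay buffer wells for no effect and DAMGO maximal-effect wells for full effect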
TRPC4/MOR inh 2 = mouse TRPC4 off-target activity of TRPC6 modulators, second screen; shares compounds with TRPC6 inh; HEK293 TRPC4/mu-opioid, membrane potential dye fluorescence; stimulated with maximal-effect DAMGO; inhibition, % at 10 µM; hit rate 55% among 2,400; AID 488928;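 active = drop in membrane potential signal beyond 5 SD of the control wells in both duplicate plates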;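 note: TRPC4 counter screen for TRPC6 hits run under conditions tuned for TRPC6 not TRPC4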
TRPC6 block conf = confirmation of mouse TRPC6 inhibitors | HEK293-TRPC6, membrane potential dye, ACh-evoked depolarization | inhibition, % at 10 µM | hit rate 43% among 3,300 | shares compounds with TRPC6 inh;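 active = fluorescence ratio falls more than 5 SD below the full-stimulation control mean, in both duplicate runs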;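 note: integrated fluorescence ratio of peak minus minimum over baseline after agonist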
TRPC6 act conf = mouse TRPC6 activator confirmation | shares compounds with TRPC6 inh | HEK293-TRPC6 membrane potential dye fluorescence, FDSS | activation, % at 10 µM | hit rate 11% among 2,800 | AID 488961;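 active = ratio signal rise beyond 5 SD above unstimulated control wells' mean, seen in both duplicate runs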;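 note: plate controls were buffer EC0 wells for no effect and acetylcholine ECmax response for full effect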
Starred values were filed as active, the others as inactive; i = inactive; nt = no result given. Rows were chosen to be rich in hits. Some 3% of all compounds tested hit in one or more screens of this group.

SMILES	Kir21 block	TRPC6 act	TRPC4 potent	TRPC4 inh	TRPC4 agonist	TRPC6 inh	HEK293 MPD ctr-2	HEK293 MPD ctr 2-2	TRPC4/MOR mod	TRPC4/MOR inh 2	TRPC6 block conf	TRPC6 act conf	others
COc1cccc(N2CCN(C(=O)C3CCC(=O)N(C4CCCCCC4)C3)CC2)c1 (stereo not drawn)	1.2	i	i	i	i	i	nt	nt	nt	nt	nt	nt
Cc1ccc(NC(=S)NC(=O)Cc2ccccc2)c(O)c1	0.03	i	i	i	i	i	nt	nt	nt	nt	nt	nt
c1csc(-c2nc(NCCCN3CCOCC3)c3ccccc3n2)c1	0	i	i	i	i	-7.2*	-180%*	i	-40%*	72%*	68%*	i
Cc1cc(C(=O)CCC(=O)NCC2COc3ccccc3O2)c(C)s1 (stereo not drawn)	-1	i	i	i	i	i	nt	nt	nt	nt	nt	nt
C=CCn1c(Oc2cc(C)ccc2C)nc2c1c(=O)n(C)c(=O)n2C	0.73	i	i	i	i	-6.2*	140%*	i	30%*	41%*	i	nt
COc1ccccc1CNCC(O)(c1ccc(Cl)cc1)c1ccc(Cl)cc1	-3.2	i	i	i	i	i	nt	nt	nt	nt	nt	nt
C(#Cc1ccccc1)C[N+]1(CC#Cc2cccc3ccccc23)CCCC1	-3.1	i	i	i	i	-5.5*	i	i	-14%*	i	i	i
CC1CN(C(=O)CSc2nnc(-c3ccc(Cl)cc3)n2C)CC(C)O1 (stereo not drawn)	0.85	i	i	i	i	-5.2*	i	i	i	i	i	i
O=C(/C=C1\NCC2c3ccccc3CCN2C1=O)c1ccccc1 (stereo not drawn)	0.85	i	i	i	i	-6.1*	171%*	i	14%*	i	72%*	nt
COc1ccc(Br)cc1/C=N/NC(=O)c1ccc2nc[nH]c2c1	1.6	i	i	i	i	i	nt	nt	nt	nt	nt	nt
O=C(CCC1CCCCC1)NCCS(=O)(=O)N1CCN(c2ccccc2)CC1	0.66	i	i	i	i	i	nt	nt	nt	nt	nt	nt
CC1=C([N+](=O)[O-])C(c2ccccc2Cl)NC(=O)N1C (stereo not drawn)	1	i	i	i	i	i	nt	nt	nt	nt	nt	nt
CSc1nc(N2CCOCC2)c2ccccc2n1	-0.02	i	i	i	i	i	nt	nt	nt	nt	nt	nt
CC(C)CCOc1cccc(OCC(=O)Nc2ccncc2)c1	-0.05	i	i	i	i	i	nt	nt	nt	nt	nt	nt
CCCCCCC(=O)N1CCC(c2nc3c(nnn3Cc3ccccc3Cl)c(=O)[nH]2)CC1	0.04	14*	i	i	i	-11*	131%*	i	22%*	i	74%*	127%*
CC(=O)c1cccc(Nc2cc(C)nc3ccc(C)cc23)c1	0.09	i	i	i	i	-6.6*	nt	nt	nt	nt	i	i	TRPC4 sel inh 2=66%*;TRPC4 spec=-22%*;HEK293 MPD ctr 2-1=14%*;HEK293 MPD ctr-1=-260%*
O=C(CCc1ccccc1)c1c(O)cc(O)cc1O	0.84	i	i	i	i	-5.6*	-84%*	i	-20%*	74%*	50%*	i
CCCCN(CCCC)c1cn[nH]c(=O)c1Cl	1.6	i	i	i	i	-6.9*	nt	nt	nt	nt	i	nt	TRPC4 sel inh 2=i;TRPC4 spec=21%*;HEK293 MPD ctr 2-1=i;HEK293 MPD ctr-1=11%*
C=CCc1ccccc1OCC(=O)O	-0.22	i	i	i	i	i	nt	nt	nt	nt	nt	nt
Cc1ccc(/C=C2\SC(=S)N(/N=C/c3cc([N+](=O)[O-])ccc3O)C2=O)o1	0.08	i	i	i	i	i	nt	nt	nt	nt	nt	nt
CCCCOc1ccc(CSC(=N)N)cc1Cl	-12*	i	i	i	i	-6.7*	nt	nt	nt	nt	i	i	TRPC4 sel inh 2=70%*;TRPC4 spec=i;HEK293 MPD ctr 2-1=266%*;HEK293 MPD ctr-1=2.0%*
C[N+](C)(C)CC/C=C1/c2ccccc2CSc2ccccc21	0.19	i	i	i	i	-5.5*	i	72%*	i	i	82%*	i
CCC(C)N(CCNC(=O)CC1Oc2ccc(C)cc2NC1=O)C1CCCCC1 (stereo not drawn)	-2.2	i	i	i	i	-8.4*	nt	nt	nt	nt	53%*	nt	TRPC4 sel inh 2=i;TRPC4 spec=17%*;HEK293 MPD ctr 2-1=i;HEK293 MPD ctr-1=13%*
Cc1ccc(S(=O)(=O)NCCC(=O)Nc2ccc(C)cc2C(=O)c2ccccc2)cc1	-1.6	i	i	i	i	i	nt	nt	nt	nt	nt	nt
CN(CCCNC(=O)c1cccn2c(=O)c3ccccc3nc12)Cc1ccccc1	0.85	i	i	i	i	-6.3*	-136%*	i	-32%*	62%*	46%*	i
CCOc1ccc2nc(NC(=O)CN3C(=O)C4CCCCC4C3=O)sc2c1 (stereo not drawn)	-1	i	i	i	i	i	nt	nt	nt	nt	nt	nt
CC1CCCN(CC(=O)N2c3ccccc3Sc3ccccc32)C1 (stereo not drawn)	-0.62	i	i	i	i	i	nt	nt	nt	nt	nt	nt
